# Screening results from PubChem.
# Only some compounds are listed: those with a hit (about 3.6% of all), similar ones and a draw of the others.
# Phagocytosis inh = inhibitors of macrophage phagocytosis. J774A.1 macrophage IgG-bead phagocytosis, imaging. inhibition, % at 5 µM. 0.07% of 110,000 active;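 active = inhibition above the mean of the plate negative controls plus 5 SD, cut at about 13% in these data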;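 note: phagocytic index as fraction of beads internalized from green versus red external bead signal; plate controls were DMSO negative control for no effect and cytochalasin-D positive control for full effect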
# Yeast lifespan up = yeast lifespan extension; inhibition of the nicotinamide effect, % at 10 µM; S. cerevisiae growth with nicotinamide, OD615; deaD strain in restrictive glucose medium; 0.68% of 130,000 active; AID 775;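 active = inhibition above a set limit, placed 3 SD over the median of all compounds, cut at about 26% in these data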;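 note: 0% = nicotinamide-treated wells and 100% = cells grown without nicotinamide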
#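 System: DeaD-strain S. cerevisiae / Buffer or medium: CSMM-D, restrictive glucose (dextrose) synthetic minimal medium / Probe or stimulus: nicotinamide, 1.5 mM, co-present with compound / Compound: one concentration, 10 µM, DMSO 0.25% / Incubation: 48 h compound exposure at 30 °C, humidified / Technique: optical density (absorbance) at 615 nm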
# Yeast growth inh = reduces growth of yeast BB579 in restrictive medium; S. cerevisiae BB579 growth, OD615, 48 h; AID 804; 0.51% of 140,000 active; inhibition, % at 10 µM;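 active = inhibition above a set limit, 3 SD over the mean compound inhibition, cut at about 44% in these data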
#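 controls = amphotericin B 10 µg/mL, positive | assay system = DeaD yeast strain BB579 | schedule = 48 h compound exposure at 30 °C after 4 h preincubation | detection = OD615 turbidity measurement | medium = restrictive CSMM-D medium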
# RAM network inh = yeast RAM network inhibition; S. cerevisiae dse1pr::URA3 reporter, 5-FOA growth OD615, 2 d; analog-sensitive cbk1-as2 kinase mutant strain; 1.8% of 190,000 active; inhibition, % at 50 µM; AID 868;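 active = inhibition above a set limit, 3 SD over mean compound inhibition, cut at about 8.4% in these data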;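 note: 0% = DMSO-only wells with no growth and 100% = 10 µM 1-NA-PP1 full growth; inhibition rescues growth on 5-FOA so higher OD means more RAM inhibition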
# Measles CPE = protection of cells from measles virus. Measles virus-infected cells, CPE protection, absorbance. protection (pct of control), % at 4 µM. 1.5% of 140,000 active. AID 841; in the data active = protection mostly above about 24%, no sharp cut-off; inactive = mostly below about 26%
# An asterisk follows results filed as active; . = no result given.
SMILES,Phagocytosis inh,Yeast lifespan up,Yeast growth inh,RAM network inh,Measles CPE
CCn1c(Sc2nc(C)nc3scc(-c4cccs4)c23)n[nH]c1=O,0.2,-6.6,99.0*,-1.4,21.3
Fc1ccccc1N1CCN(CCCNc2ccc3nncn3n2)CC1,-0.3,27.3*,-15.3,1.7,17.3
N#Cc1c2c(c(-c3ccco3)[nH]c1=O)CCCC2,-0.6,-7.6,-31.2,2.6,46.4*
COc1ccc(CCN(CC(=O)NC2CCCC2)C(=O)CCC(=O)Nc2cc(C)on2)cc1OC,1.8,-9.9,-32.0,0.9,22.4*
COc1ccc(-c2csc(NC(=O)C3=NN(c4ccccc4)C(=O)CC3)n2)cc1,.,.,.,4.8,.
COc1ccc(/C=C/C(=O)NC(C)CCc2ccccc2)cc1OC (stereo not given),.,.,.,-0.4,.
COc1ccc(C2NCCc3c2[nH]c2ccccc32)cc1CSc1nc2ccccc2s1 (stereo not given),-9.9,-4.2,-44.4,-1.5,14.2
Cc1ccc(Oc2cc(NC(=O)CCCn3nc([N+](=O)[O-])c(Cl)c3C)cc([N+](=O)[O-])c2)cc1,-1.8,-0.7,-62.4,3.1,2.5
O=C(COC(=O)c1ccc(N2CCOCC2)c([N+](=O)[O-])c1)Nc1ccc2c(c1)OCO2,-5.9,-1.3,-21.3,4.2,4.9
Cc1nn(C)c(=O)n1N(C)c1ncc(C(F)(F)F)cc1Cl,.,.,.,-0.4,.
Cc1cc(Nc2cccc(Cl)c2)n2ncnc2n1,.,3.7,-11.6,2.4,29.5*
C=CCOc1ccc(/C=C2\C(=N)N3N=C(S(=O)(=O)CC)SC3=NC2=O)cc1OC,.,.,.,9.6*,.
CCCCn1c(=N)n(CC(O)COc2ccc(C)cc2)c2ccccc21 (stereo not given),-0.6,-3.7,-4.9,0.2,7.8
C=CS(=O)(=O)c1ccc(Oc2ccc(S(=O)(=O)C=C)cc2)cc1,-7.3,60.8*,-46.1,0.9,0.3
CCc1cc(=O)oc2cc(C)c(CN3CCCC(C)C3)c(O)c12 (stereo not given),1.4,30.2*,-35.0,-0.3,4.7
COC(=O)c1sc2ccccc2c1-n1cccc1C(=O)C(=O)Nc1ccc(Cl)cc1,.,-6.8,-34.8,2.3,14.8
CCN1CC(CN(C)Cc2nc(-c3ccc(OC)c4ccccc34)oc2C)CC1=O (stereo not given),.,.,.,-0.1,.
Cc1ccc(-c2nc3ccccc3nc2Cl)cc1,.,.,.,8.4*,.
O=C(CCSc1nc(-c2ccc3c(c2)OCO3)cc(C(F)(F)F)n1)NCc1ccccc1,.,.,-43.1,8.2,5.7
CC(C)(C)NS(=O)(=O)c1ccc(CCC(=O)Nc2cc(Cl)ccc2Oc2ccccc2)cc1,-0.4,-12.7,-7.7,2.2,2.0
CCNc1ncnc2c1cnn2C,.,.,.,2.2,.
CCn1cc(C(=O)NC2CCC(C)CC2)c(=O)c2cc(S(=O)(=O)N3CCCCC3)ccc21 (stereo not given),0.0,-10.1,-19.3,4.8,90.9*
C=CCn1c(=O)n(C(=O)OCC)c2cc(Br)ccc21,.,.,.,-0.7,.
CN(Cc1cc(=O)n2ccsc2n1)C1CCCCC1,.,.,.,0.6,.
Cc1nn(C)c(C)c1NC(=O)CSc1nc(C2CC2)nc2c1cnn2-c1ccccc1,.,-30.9,-0.9,0.3,61.8*
SMILES,Phagocytosis inh,Yeast lifespan up,Yeast growth inh,RAM network inh,Measles CPE
CC(C)CCN1CCN(C2CCN(c3ccccc3)CC2)CC1CCO (stereo not given),.,.,.,1.0,.
Cn1c2ccccc2c2c(C(=O)NCc3ccco3)cn(C3CCCCC3)c(=O)c21,.,-18.0,-8.7,5.8,42.3*
Cc1cccc(Sc2nc(-c3ccccc3)ccc2C#N)c1,0.9,-23.4,-26.8,10.6*,4.0
COc1cc(OC)c(OC)cc1/C=C/C(=O)c1ccc(NS(=O)(=O)c2ccc(C)cc2)cc1,-4.2,4.5,-42.7,9.9*,3.0
Cc1ccc(S(=O)(=O)/N=C(/NC(=S)Nc2ccccc2)c2ccccc2)cc1,-0.2,-23.7,-2.4,-0.1,5.1
O=C(COC(=O)/C=C/c1ccc(Cl)cc1)Nc1ccccc1-c1ccccc1,-4.9,9.3,-44.1,8.7*,3.4
COc1cc(-c2nnc(COc3ccc4cc(Br)ccc4c3)o2)cc(OC)c1OC,-0.5,-6.0,-58.0,3.0,3.6
COc1ccc(C(=O)OCn2nnc3ccccc3c2=O)cc1OC,-0.3,-23.3,-25.6,8.8*,5.2
CN(c1ccc(OCC(=O)OCC(=O)c2c(N)n(C)c(=O)n(C)c2=O)cc1)S(=O)(=O)c1ccc2ccccc2c1,.,.,.,6.2,.
CCCCOc1ccccc1Cn1c(=O)oc2ccccc21,0.3,-0.6,-17.6,11.0*,4.4
Nc1ccc(SC(F)(F)F)cc1C(=O)c1ccccc1,0.3,-21.4,57.1*,-1.6,3.3
COc1ccc(Cl)cc1C(=O)NNC(=O)c1cccnc1,-0.5,-20.5,-11.7,1.8,4.6
Cc1ccc(/C=C2\SC(=S)N(/N=C/c3cc([N+](=O)[O-])ccc3O)C2=O)o1,.,.,.,0.0,.
O=C(OCc1nnc(-c2ccc(Cl)cc2)o1)c1ccncc1,-0.5,6.0,-68.9,4.0,16.4
CCc1ccccc1NC(=S)N1CCC(C(=O)c2ccc(F)cc2)CC1,.,-23.4,-29.4,0.8,4.5
Cc1cc(C(=O)Nc2cc(C)n(Cc3ccc(Cl)cc3)n2)no1,.,-3.7,-38.9,0.9,8.4
COc1ccc(C2C=C(c3ccc(Br)s3)Nc3ncnn32)cc1OC (stereo not given),-0.7,-9.2,-43.4,8.4*,7.1
COc1ccc(C2CC(c3c(-c4ccccc4)c4cc(Cl)ccc4[nH]c3=O)=NN2C(=O)CCC(=O)O)cc1 (stereo not given),.,.,.,9.1*,.
CCCn1c(SCC(=O)NC(=O)NC(C)(C)C)n[nH]c1=O,.,.,.,2.2,.
Brc1ccc(CSc2ccc3nnc(-c4cccnc4)n3n2)cc1,.,.,.,10*,.
O=C(NC(=S)NCc1ccccc1)c1ccc2c(c1)OCO2,-4.1,-11.6,19.3,-1.0,30.9*
COc1ccccc1C(=O)C1CCCN(Cc2cn[nH]c2C2CCCCC2)C1 (stereo not given),.,.,.,0.8,.
Cc1cc(=O)[nH]c(SCC(=O)Nc2ccc(Cl)cn2)n1,-0.7,-3.6,-28.2,0.8,3.2
Cc1nnc(SCC(=O)NCc2ccc3c(c2)OCO3)s1,-1.1,-7.4,-43.0,0.9,22.0
CCOc1cc(/C=N/Nc2nc(-c3cccc(S(=O)(=O)N4CCCC4)c3)cs2)ccc1O,-5.0,-2.6,-26.5,3.7,6.2
SMILES,Phagocytosis inh,Yeast lifespan up,Yeast growth inh,RAM network inh,Measles CPE
CCN(CC)C(=O)Cn1cnc2c1c(=O)n(C)c(=O)n2C,-0.9,-4.0,-22.2,0.1,43.7*
CCOC(=O)c1c(NC(=O)c2c(Br)cnn2CC)sc(C)c1C,.,.,0.7,9.1*,10.0
COc1cc(CNn2c(C)n[nH]c2=S)cc(Br)c1OCc1ccc(F)cc1,-7.5,0.0,-30.5,3.8,9.1
COc1ccc(C=C(c2nc3ccccc3s2)c2nc3ccccc3s2)cc1O,3.3,-1.0,-42.6,9.2*,17.5
O=C1NN(c2ccccc2)C(=O)/C1=C/c1coc2ccccc2c1=O,-2.5,26.2*,-14.1,-0.6,4.1
C=CCn1cn[nH]c1=S,.,.,.,2.0,.
CC(C)(C)c1n[nH]c2c1CCCC2,-1.3,28.0*,-40.6,0.3,5.1
